Laboratory results taken from ChEMBL document CHEMBL4765234 (J Med Chem, 2016).
Activity calls are given as the source filed them. The calls are words filed in the database; no cut-off is given here.

Experiments:
[1] = target: Free fatty acid receptor 1 (Mus musculus, UniProt Q76JU9); test: Agonist activity at Prolink-tagged mouse GPR40 fused with EA-tagged beta-arrestin expressed in human U2OS cells assessed as induction of beta-arrestin recruitment measured after 90 mins by beta-galactosidase based PathHunter assay; format: cell-based
Sequence of Free fatty acid receptor 1 (Mus musculus, UniProt Q76JU9) (Q76JU9 whole entry, the tested form may be a part): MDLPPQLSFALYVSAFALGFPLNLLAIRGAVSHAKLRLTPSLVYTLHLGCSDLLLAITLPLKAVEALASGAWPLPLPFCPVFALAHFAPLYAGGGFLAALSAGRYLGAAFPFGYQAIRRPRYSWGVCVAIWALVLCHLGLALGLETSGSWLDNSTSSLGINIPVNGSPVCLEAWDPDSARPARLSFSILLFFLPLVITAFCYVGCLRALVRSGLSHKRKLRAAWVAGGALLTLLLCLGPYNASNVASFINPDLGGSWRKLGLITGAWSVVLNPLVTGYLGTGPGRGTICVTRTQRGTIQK
In short: (§1)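 PathHunter β-gal complementation. Cells were incubated overnight at 5000/well in medium with 1% heat-inactivated FBS. Compound was added as a 20-point 2-fold series from a top final of 100 μM (1% DMSO) for 90 min at 37 °C, followed by detection reagents and chemiluminescence read after 1 h at rt.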

[2] = target: T1, Free fatty acid receptor 1 (Homo sapiens, UniProt O14842); test: Agonist activity at human recombinant full length GPR40 overexpressed in human HEK293 cells assessed as increase in intracellular calcium level measured over 3 mins by calcium 4 dye based FLIPR assay relative to 100 uM linoleic acid; format: functional, cell-based; settings: filed as agonist
T1 sequence (O14842 whole entry): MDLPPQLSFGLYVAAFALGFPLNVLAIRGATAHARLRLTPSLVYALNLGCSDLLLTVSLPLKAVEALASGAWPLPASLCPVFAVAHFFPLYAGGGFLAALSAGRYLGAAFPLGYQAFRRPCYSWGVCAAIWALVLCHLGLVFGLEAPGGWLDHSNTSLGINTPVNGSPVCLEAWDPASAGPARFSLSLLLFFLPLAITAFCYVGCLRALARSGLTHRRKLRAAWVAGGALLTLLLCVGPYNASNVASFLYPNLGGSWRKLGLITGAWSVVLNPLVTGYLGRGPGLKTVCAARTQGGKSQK
In short: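 HEK293 cells overexpressing hGPR40 (25K/well) were cultured overnight in DMEM/F12 with 0.2% FBS and geneticin. Compound was tested at 40 μM–0.1 nM final (20-point, 1% DMSO), and FLIPR fluorescence was read over 3 min.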

[3] = target: T2, Peroxisome proliferator-activated receptor gamma (Homo sapiens) (UniProt P37231); test: Displacement of [3H]-[…] from PPARgamma (unknown origin) expressed in baculovirus infected Sf9 insect cells upto 30 uM measured after 10 hrs by microbeta scintillation counting analysis; settings: dose microM <=30, time 10.0 hrs
T2 sequence (whole entry): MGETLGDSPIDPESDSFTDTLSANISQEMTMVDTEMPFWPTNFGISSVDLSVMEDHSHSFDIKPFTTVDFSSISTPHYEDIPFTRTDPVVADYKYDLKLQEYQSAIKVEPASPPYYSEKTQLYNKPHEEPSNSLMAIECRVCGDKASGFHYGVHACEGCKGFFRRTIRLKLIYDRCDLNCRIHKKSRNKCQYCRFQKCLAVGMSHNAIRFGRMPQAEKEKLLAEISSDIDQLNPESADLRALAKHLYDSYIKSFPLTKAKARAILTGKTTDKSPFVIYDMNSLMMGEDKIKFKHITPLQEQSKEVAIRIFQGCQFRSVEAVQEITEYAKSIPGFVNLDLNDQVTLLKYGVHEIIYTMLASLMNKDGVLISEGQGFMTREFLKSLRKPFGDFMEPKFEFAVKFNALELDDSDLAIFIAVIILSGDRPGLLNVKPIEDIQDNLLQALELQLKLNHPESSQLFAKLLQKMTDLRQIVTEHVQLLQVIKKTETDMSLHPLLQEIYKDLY
In short: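 Scintillation proximity assay. Sf9 lysates with baculovirus-expressed PPARα (0.3 μg), PPARδ (0.5 μg) or PPARγ (1.25 μg), each with RXRα, were bound via biotinylated DR2 oligo (0.126 nM) to streptavidin yttrium silicate beads. Buffer was HEPES pH 7.8 with KCl, MgCl2, DTT, CHAPS, 14% glycerol and salmon sperm DNA. A 3H reference agonist ligand was used, with 11 compound concentrations, for 10 h. Nonspecific binding was defined with 10000 nM unlabeled reference. Ki was derived from IC50.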

[4] = target: Free fatty acid receptor 1 (Mus musculus) (UniProt Q76JU9); test: Agonist activity at Prolink-tagged mouse GPR40 fused with EA-tagged beta-arrestin expressed in human U2OS cells assessed as induction of beta-arrestin recruitment measured after 90 mins by beta-galactosidase based PathHunter assay relative to control; format: cell-based; settings: filed as agonist; in short: as §1
Sequence of Free fatty acid receptor 1 (Mus musculus) (Q76JU9 whole entry, the tested form may be a part): as the sequence (Q76JU9 whole entry, the tested form may be a part) above

[5] = Dissociation constant, pKa2 of compound by potentiometric method; format: physicochemical
In short: (§2)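 pKa values measured potentiometrically.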

[6] = Dissociation constant, pKa1 of compound by potentiometric method; format: physicochemical; in short: as §2
[7] = target: T1, Free fatty acid receptor 1; test: Agonist activity at human recombinant full length GPR40 overexpressed in human HEK293 cells assessed as increase in inositol phosphate accumulation in presence of terbium cryptate-labeled anti IP1/d2-labelled IP1 measured after 120 mins by HTRF assay; format: functional, cell-based
In short: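 HEK293 hGPR40 cells (20K/well) were cultured overnight, washed, and held in IP1 stimulation buffer. IP-1 was measured by competitive HTRF immunoassay with terbium cryptate anti-IP1 mAb and d2-labelled IP1.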

[8] = target: Free fatty acid receptor 1 (Mus musculus) (UniProt Q76JU9); test: Agonist activity at GPR40 in mouse MIN6 cells assessed as induction of glucose-mediated insulin secretion incubated for 2 hrs by ELISA; format: cell-based
In short: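 Glucose-dependent insulin secretion in mouse MIN6 cells or rat islet cells, scored as secretion above the glucose-alone level.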

Mus musculus = test: Hypoglycemic activity in Balb/c mouse assessed as effective dose causing reduction in blood glucose level administered orally 60 mins prior to glucose challenge measured for 60 mins by IPGTT; format: functional; settings: po, 1 h
[9] = target: T1, Free fatty acid receptor 1; test: Agonist activity at human recombinant full-length Prolink-tagged GPR40 fused with EA-tagged beta-arrestin expressed in human HEK293 cells assessed as induction of beta-arrestin recruitment measured after 90 mins by beta-galactosidase based PathHunter assay relative to control; format: cell-based; settings: filed as agonist; in short: as §1
[10] = target: T1, Free fatty acid receptor 1; test: Displacement of [3H]-TAK-875 from human recombinant full-length GPR40 expressed in human HEK293 cell membrane incubated for 2 hrs by solid scintillation counting method; format: cell membranes; settings: for Activity: filed as agonist
[11] = Protein binding in plasma (unknown origin) by equilibrium dialysis method; format: ADME, cell-free; settings: human, read-out: PPB
In short: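 Plasma protein binding measured by equilibrium dialysis.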

[12] = target: T1, Free fatty acid receptor 1; test: Displacement of [3H]-(S)-2-(6-((2',6'-dimethyl-4'-(3-(methylsulfonyl)propoxy)biphenyl-3-yl)methoxy)-2,3-dihydrobenzofuran-3-yl)acetic acid from human recombinant full-length GPR40 expressed in human HEK293 cell membrane assessed as residence time by radioligand competitive assay; format: cell membranes; settings: filed as agonist
In short: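 Residence time came from competitive association kinetics. [3H]-radioligand binding to human GPR40 HEK293 membranes (5 μg, rt, Tris/Ca/Mg/0.1% BSA buffer) was measured at time points over 0–3 h, with and without several concentrations of unlabeled test compound. Fits used association and dissociation rates of the radioligand from independent kinetic experiments.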

[13] = target: T1, Free fatty acid receptor 1; test: Agonist activity at human recombinant full-length Prolink-tagged GPR40 fused with EA-tagged beta-arrestin expressed in human HEK293 cells assessed as induction of beta-arrestin recruitment measured after 90 mins by beta-galactosidase based PathHunter assay; format: cell-based; in short: as §1
[14] = target: Free fatty acid receptor 1 (Rattus norvegicus, UniProt Q8K3T4); test: Agonist activity at Prolink-tagged rat GPR40 fused with EA-tagged beta-arrestin expressed in human U2OS cells assessed as induction of beta-arrestin recruitment measured after 90 mins by beta-galactosidase based PathHunter assay; format: cell-based; in short: as §1
Sequence of Free fatty acid receptor 1 (Rattus norvegicus, UniProt Q8K3T4) (Q8K3T4 whole entry, the tested form may be a part): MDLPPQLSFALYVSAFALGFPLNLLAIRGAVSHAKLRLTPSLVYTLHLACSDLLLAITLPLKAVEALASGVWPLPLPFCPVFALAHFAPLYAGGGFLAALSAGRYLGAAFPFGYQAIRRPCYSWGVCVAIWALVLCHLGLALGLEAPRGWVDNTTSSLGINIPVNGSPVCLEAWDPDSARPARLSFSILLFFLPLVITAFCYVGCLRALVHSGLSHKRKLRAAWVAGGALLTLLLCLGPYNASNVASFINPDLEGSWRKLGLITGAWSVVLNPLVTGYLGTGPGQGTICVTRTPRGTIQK

In the case of `CC#C[C@@H](CC(=O)O)c1ccc(OCc2ccc(CN3CCC4(C=Cc5ccccc54)CC3)cc2)cc1` [LY2881835], the EC50 ([1]; u2os) is reported as 0.85 nM, the Emax [2] is reported as 62% and the Activity [3] is reported as “inactive”. It also gave an Emax [4] of 133%, a pKa [5] of 8.1 and a pKa [6] of 4.1. For the same molecule, the EC50 [7] was 1.2 nM, the Activity ([8]; filed as agonist) was “Active” and the ED90 (Mus musculus) was 0.58 mg/kg. The Emax [9] was 137%, the Activity [10] was “Dose-dependent effect” and the fraction unbound [11] was under 0.01. For the same molecule, the TIME [12] was 2 h.
For `CC#C[C@@H](CC(=O)O)c1ccc(OCc2ccc(CN3CCC4(CCc5ccccc54)CC3)cc2)cc1`, the EC50 [1] was 0.88 nM, the Emax [2] was 46% and the Activity [3] was “inactive”. For the same molecule, the Emax [4] was 135%, the pKa [5] was 8.6 and the EC50 [13] was 11 nM. For the same molecule, the pKa [6] was 4.6, the EC50 [14] was 1.3 nM and the EC50 [7] was 6.2 nM. The Activity ([8]; filed as agonist) was “Active”, the ED90 (Mus musculus) was 22 mg/kg and the Emax [9] was 137%. The Ki [10] was 4.6 nM, the fraction unbound [11] was under 0.01 and the TIME [12] was 1.1 h.
In the case of `CC#C[C@@H](CC(=O)O)c1ccc(OCc2ccc(CN3CCC4(CC3)CN(C)c3ccccc34)cc2)cc1`, the EC50 [1] is reported as 3.3 nM, the Emax [2] is reported as 47% and the Activity [3] is reported as “inactive”. The Emax [4] was 131%, the pKa [5] was 8.3 and the EC50 [13] was 56 nM. For the same molecule, the pKa [6] was 4.3, the EC50 [14] was 5.5 nM and the EC50 [7] was 12 nM. For the same molecule, the Activity ([8]; filed as agonist) was “Active”, the ED90 (Mus musculus) was 11.7 mg/kg and the Emax [9] was 134%. For the same molecule, the Ki [10] was 11 nM, the fraction unbound [11] was under 0.01 and the TIME [12] was 0.783 h.
`CC#C[C@@H](CC(=O)O)c1ccc(OCc2ccc(CN3CCCc4cccc(OC)c43)s2)cc1` showed an EC50 [1] of 1 nM, an Emax [4] of 137% and a pKa [5] of 6. For the same molecule, the EC50 [13] was 7 nM, the pKa [6] was 3.4 and the EC50 [14] was 3 nM. For the same molecule, the ED90 (Mus musculus) was 5 mg/kg, the Emax [9] was 139% and the Activity [10] was “Dose-dependent effect”. The fraction unbound [11] was under 0.01.
With `CC#C[C@@H](CC(=O)O)c1ccc(OCc2ccc(CN3CCC4(CCc5ccccc54)CC3)s2)cc1` the EC50 [1] was 1.2 nM, the Emax [2] was 50% and the Activity [3] was “inactive”. The Emax [4] was 126%, the pKa [5] was 7.9 and the EC50 [13] was 7.9 nM. For the same molecule, the pKa [6] was 3.4, the EC50 [14] was 1.7 nM and the EC50 [7] was 6.1 nM. The Activity ([8]; filed as agonist) was “Active”, the ED90 (Mus musculus) was 5.6 mg/kg and the Emax [9] was 121%. For the same molecule, the Ki [10] was 8.2 nM, the Activity [10] was “Dose-dependent effect” and the fraction unbound [11] was under 0.01. For the same molecule, the TIME [12] was 1.03 h.
In the case of `O=C(O)CCc1ccc(OCc2ccc(CN3CCC4(C=Cc5ccccc54)CC3)cc2)cc1F`, the EC50 [1] is reported as 32 nM, the Emax [2] is reported as 80% and the Activity [3] is reported as “inactive”. For the same molecule, the Emax [4] was 127%, the pKa [5] was 7.7 and the EC50 [13] was 340 nM. The pKa [6] was 3.9, the EC50 [14] was 160 nM and the EC50 [7] was 39 nM. The Activity [8] was “inactive”, the ED90 (Mus musculus) was over 100 mg/kg and the Emax [9] was 144%. It also gave a Ki [10] of 68 nM, a fraction unbound [11] of under 0.01 and a TIME [12] of 0.2 h.
In the case of `CC#C[C@@H](CC(=O)O)c1ccc(OCc2ccc(CN3CCC4(C=Cc5ccccc54)CC3)s2)cc1`, the EC50 [1] is reported as 0.46 nM, the Emax [2] is reported as 50% and the Activity [3] is reported as “inactive”. It also gave an Emax [4] of 119%, a pKa [5] of 7.4 and an EC50 [13] of 5.3 nM. For the same molecule, the pKa [6] was 4.2, the EC50 [14] was 0.93 nM and the EC50 [7] was 0.6 nM. For the same molecule, the Activity ([8]; filed as agonist) was “Active”, the ED90 (Mus musculus) was 3.67 mg/kg and the Emax [9] was 116%. It also gave a Ki [10] of 4.8 nM, a fraction unbound [11] of under 0.01 and a TIME [12] of 0.667 h.
With `O=C(O)C[C@@H](c1ccc(OCc2ccc3nc(-c4ccccc4)nn3c2)cc1)c1ccon1` the EC50 [1] was 3800 nM, the Emax [2] was 54% and the Activity [3] was “inactive”. The Emax [4] was 98%, the EC50 [13] was 600 nM and the pKa [6] was 1.9. For the same molecule, the EC50 [14] was 14000 nM, the EC50 [7] was 68 nM and the Activity [8] was “inactive”. It also gave an ED90 (Mus musculus) of over 100 mg/kg, an Emax [9] of 141% and a Ki [10] of 79 nM. It also gave a fraction unbound [11] of under 0.01 and a TIME [12] of 0.367 h.
